According to ChEMBL document CHEMBL2311348, “The extremo-α-carbonic anhydrase (CA) from Sulfurihydrogenibium azorense, the fastest CA known, is highly activated by amino acids and amines” (Bioorg Med Chem Lett, 2013):

Tests used:
[1] = system: Sulfurihydrogenibium azorense; assay: Activation of Sulfurihydrogenibium azorense recombinant alpha carbonic anhydrase by stopped flow CO2 hydrase method
In short: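 Full-length recombinant enzyme in a stopped-flow CO2 hydration assay at 25 °C: 0.2 mM phenol red read at its absorbance maximum, 10 mM Hepes pH 7.5, 0.1 M NaClO4, 10 s traces, CO2 1.7–17 mM. Activators were diluted from 10 mM water stocks down to 0.001 µM and preincubated with enzyme for 15 min at room temperature. Uncatalyzed rates were subtracted. kcat was measured at 10 µM activator. KA came from a steady-state equation, mean of ≥3 determinations.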

[2] = system: Sulfurihydrogenibium yellowstonense; assay: Activation of Sulfurihydrogenibium yellowstonense recombinant CA by stopped flow CO2 hydrase method

| Structure (SMILES) | KA [1] [µM] | KA [2] [µM] |
| --- | --- | --- |
| NCCc1c[nH]cn1 | 0.1 | 0.08 |
| N[C@H](Cc1ccc(O)cc1)C(=O)O | 0.11 | 0.83 |
| N[C@@H](Cc1ccc(O)c(O)c1)C(=O)O | 0.004 | 0.09 |
| N[C@H](Cc1c[nH]c2ccccc12)C(=O)O | 0.003 | 0.002 |
| NCc1ccccn1 | 0.081 | 0.1 |
| NCCN1CCNCC1 | 0.076 | 0.09 |
| N[C@@H](Cc1c[nH]cn1)C(=O)O | 0.071 | 0.11 |
| CNC[C@@H](O)c1ccc(O)c(O)c1 | 0.074 | 0.68 |
| N[C@@H](Cc1ccc(O)cc1)C(=O)O | 0.052 | 0.001 |
| Nc1ccc(C[C@H](N)C(=O)O)cc1 | 0.09 | 0.97 |
| N[C@H](Cc1ccc(O)c(O)c1)C(=O)O | 0.89 | 0.43 |
| N[C@H](Cc1c[nH]cn1)C(=O)O | 0.09 | 0.012 |
| NCCc1ccccn1 | 0.34 | 0.33 |
| N[C@@H](Cc1c[nH]c2ccccc12)C(=O)O | 0.023 | 0.007 |
| NCCc1ccc(O)c(O)c1 | 0.011 | 0.037 |
| NCCc1c[nH]c2ccc(O)cc12 | 0.007 | 0.021 |
| NCCN1CCOCC1 | 1.15 | 0.1 |
